Assay results from ChEMBL document CHEMBL4251543, “Identification of potent tricyclic prodrug S1P1 receptor modulators” (Medchemcomm, 2017).

What was measured:
[1] = molecular target: Sphingosine 1-phosphate receptor 1 (Homo sapiens, UniProt P21453); test: Agonist activity at human S1P1 receptor expressed in CHO cell membranes after 45 mins by [35S]GTPgammaS binding assay; format: functional
Procedure, shortened: (§1)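 Membranes from S1P1/CHO or EDG3-Ga15-bla HEK293T cells (final protein 3 µg/well) incubated with compound (11-point, 3-fold dilution) and [35S]GTP 0.2 nM final in 20 mM HEPES pH 7.5, 10 mM MgCl2, 150 mM NaCl, 1 mM EGTA, 1 mM DTT, 10 µM GDP, 0.1% fatty acid free BSA, 10 µg/ml saponin, 45 min at room temperature. Filter capture, scintillation counting; EC50 taken at 50% of each compound's Ymax.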

[2] = Prodrug conversion in Lewis rat blood assessed as formation phosphate metabolite at 2 mg/kg, po after 4 hrs; format: ADME, organism-based; details: in vivo
Rattus norvegicus [3] = test: Immunosuppressive activity in Lewis rat assessed as reduction in blood lymphocytes count at 2 mg/kg, po after 4 hrs relative to control; format: functional; parameters: scale not given: the % may be the effect or the level left
Procedure, shortened: (§2)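 Oral dosing in Lewis rats, with PEG300 as vehicle, given as solution or suspension adjusted for free test article if salt forms are used. Blood sampled at several time points. Lymphocytes counted on a hematology analyzer. Result is the reduction in circulating lymphocyte percentage versus the vehicle group at each time, averaged per group (n = 2).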

[4] = Prodrug conversion in Lewis rat blood assessed as parent compound levels at 2 mg/kg, po after 24 hrs; format: ADME, organism-based; details: in vivo, read-out: Drug metabolism
Rattus norvegicus [5] = test: Immunosuppressive activity in Lewis rat assessed as reduction in blood lymphocytes count at 2 mg/kg, po after 24 hrs relative to control; format: functional; parameters: scale not given: the % may be the effect or the level left; procedure, shortened: as §2
[6] = Prodrug conversion in Lewis rat blood assessed as formation phosphate metabolite at 2 mg/kg, po after 48 hrs; format: ADME, organism-based; details: in vivo
[7] = Prodrug conversion in Lewis rat blood assessed as parent compound levels at 2 mg/kg, po after 48 hrs; format: ADME, organism-based; details: in vivo, read-out: Drug metabolism
Rattus norvegicus [8] = test: Immunosuppressive activity in Lewis rat assessed as reduction in blood lymphocytes count at 2 mg/kg, po after 48 hrs relative to control; format: functional; parameters: scale not given: the % may be the effect or the level left; procedure, shortened: as §2
[9] = Prodrug conversion in Lewis rat blood assessed as parent compound levels at 2 mg/kg, po after 4 hrs; format: ADME, organism-based; details: in vivo, read-out: Drug metabolism
[10] = Half life in Lewis rat at 2 mg/kg, po after 72 hrs; format: ADME, organism-based; details: in vivo
[11] = Prodrug conversion in Lewis rat blood assessed as formation phosphate metabolite at 2 mg/kg, po after 24 hrs; format: ADME, organism-based; details: in vivo
Mus musculus [12] = species on record: Mus musculus; test: Pulmonary toxicity in mouse assessed as increase in BAL protein levels at 5 times ED50; format: organism-based; details: in vivo
Rattus norvegicus [13] = test: Immunosuppressive activity in po dosed Lewis rat assessed as reduction in blood lymphocytes after 24 hrs; format: functional; procedure, shortened: as §2
Mus musculus [14] = species on record: Mus musculus; test: Pulmonary toxicity in mouse assessed as increase in BAL protein levels at 15 times ED50; format: organism-based; details: in vivo
Cardiac muscle cell [15] = test: Toxicity in human inducible pluripotent stem cell derived cardiomyocytes assessed as reduction in beating rate at 10 nM after 20 mins by multi-electrode array electrophysiology study; format: cell-based; parameters: scale not given: the % may be the effect or the level left; details: 0.01 µM
Procedure, shortened: (§3)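 hiPSC cardiomyocytes were grown 7 days at 7% CO2 on gelatin, then co-cultured with 10% cardiac fibroblasts for 7 days on laminin-coated 9-well MEA plates until they formed a beating monolayer. After 20-60 min equilibration at 37 °C, compound was added in maintenance medium (DMSO or NaOH vehicle below 0.1% or 30 µM). Field potentials were recorded at 10 kHz from 28 electrodes/well for at least 2 h. Reported as mean change in beating rate versus control, mean ± SD of ≥3 experiments.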

Cardiac muscle cell [16] = test: Toxicity in human inducible pluripotent stem cell derived cardiomyocytes assessed as reduction in beating rate at 1 nM after 20 mins by multi-electrode array electrophysiology study; format: cell-based; parameters: scale not given: the % may be the effect or the level left; details: 0.001 µM; procedure, shortened: as §3
Mus musculus [17] = species on record: Mus musculus; test: Pulmonary toxicity in mouse assessed as increase in BAL protein levels at 60 times ED50; format: organism-based; details: in vivo
Mus musculus [18] = species on record: Mus musculus; test: Pulmonary toxicity in mouse assessed as increase in BAL protein levels at 30 times ED50; format: organism-based; details: in vivo
Mus musculus [19] = species on record: Mus musculus; test: Pulmonary toxicity in mouse assessed as increase in BAL protein levels up to 10 times ED50; format: organism-based; details: in vivo
Mus musculus [20] = species on record: Mus musculus; test: Pulmonary toxicity in mouse assessed as increase in BAL protein levels at ED50; format: organism-based; details: in vivo
[21] = molecular target: Sphingosine 1-phosphate receptor 3 (Homo sapiens, UniProt Q99500); test: Agonist activity at human EDG3-Ga15-bla expressed in HEK293T cells after 45 mins by [35S]GTPgammaS binding assay; format: functional, cell-based; procedure, shortened: as §1
Chain of Sphingosine 1-phosphate receptor 3 (Q99500 whole entry): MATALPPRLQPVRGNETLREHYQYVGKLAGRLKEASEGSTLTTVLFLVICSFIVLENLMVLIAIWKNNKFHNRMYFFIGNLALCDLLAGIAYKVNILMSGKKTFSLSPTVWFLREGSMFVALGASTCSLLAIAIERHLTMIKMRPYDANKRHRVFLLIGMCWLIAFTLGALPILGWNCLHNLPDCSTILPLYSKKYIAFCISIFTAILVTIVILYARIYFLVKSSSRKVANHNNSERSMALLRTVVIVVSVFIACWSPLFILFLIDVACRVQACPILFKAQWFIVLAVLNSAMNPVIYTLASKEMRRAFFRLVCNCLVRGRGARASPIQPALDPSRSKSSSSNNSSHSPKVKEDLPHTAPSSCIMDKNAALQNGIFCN

Chain of Sphingosine 1-phosphate receptor 1 (P21453 whole entry): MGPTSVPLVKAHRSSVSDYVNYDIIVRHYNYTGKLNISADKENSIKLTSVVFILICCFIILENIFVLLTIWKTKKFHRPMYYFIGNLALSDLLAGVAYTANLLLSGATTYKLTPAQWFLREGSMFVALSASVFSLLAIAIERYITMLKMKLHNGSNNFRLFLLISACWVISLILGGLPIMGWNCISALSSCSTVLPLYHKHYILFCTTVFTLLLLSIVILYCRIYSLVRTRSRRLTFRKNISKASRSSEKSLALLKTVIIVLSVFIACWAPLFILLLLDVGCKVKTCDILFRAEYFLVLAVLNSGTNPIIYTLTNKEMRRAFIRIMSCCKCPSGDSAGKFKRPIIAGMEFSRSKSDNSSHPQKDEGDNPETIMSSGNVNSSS

Row | Emax [1] | Drug metabolism [2] | concentration [4] | Drug metabolism [6] | concentration [7] | concentration [9] | half-life [10] | Drug metabolism [11] | Structure (SMILES) | Activity (Rattus norvegicus [3]) | Activity (Rattus norvegicus [5]) | Activity (Rattus norvegicus [8]) | further results
1 | 79% | – | – | – | – | – | – | – | CCCc1nc2c(s1)-c1ccc([C@H]3CC[C@](N)(COP(=O)(O)O)C3)cc1CC2 | – | – | – | –
2 | 98% | – | – | – | – | – | – | – | CCCCCCCc1nc2c(s1)-c1ccc([C@H]3CC[C@](N)(COP(=O)(O)O)C3)cc1CC2 | – | – | – | –
3 | – | 43 nM | 16 nM | < 5 nM | < 5 nM | 87 nM | 5 h | 10 nM | CCCCCSc1nc2c(s1)-c1ccc([C@H]3CC[C@](N)(CO)C3)cc1CC2 | 72% | 76% | 44% | –
4 | – | – | 17 nM | – | 8.3 nM | 31 nM | 35 h | – | CCCCCOc1nc2ccc3cc([C@H]4CC[C@](N)(CO)C4)ccc3c2s1 | 80% | 80% | 68% | –
5 | – | 15 nM | 1.4 nM | < 1 nM | < 1 nM | 9.1 nM | < 5 h | 2.3 nM | CCCCSc1nc2c(s1)-c1ccc([C@H]3CC[C@](N)(CO)C3)cc1CC2 | 82% | 48% | 16% | Activity (Mus musculus [12]): Toxic; ED50 (Rattus norvegicus [13]): 2 mg/kg; Activity (Mus musculus [14]): Toxic
6 | – | 71 nM | 29 nM | < 5 nM | 12 nM | 81 nM | 21 h | 26 nM | CCCCCOc1nc2c(s1)-c1ccc([C@H]3CC[C@](N)(CO)C3)cc1CC2 | 67% | 80% | 59% | –
7 | – | – | 18 nM | – | 4.1 nM | 110 nM | 9 h | – | CCCCN(C)c1nc2c(s1)-c1ccc([C@H]3CC[C@](N)(CO)C3)cc1CC2 | 30% | 27% | 4.4% | –
8 | 58% | – | – | – | – | – | – | – | CCCCSc1nc2c(s1)-c1ccc([C@H]3CC[C@](N)(COP(=O)(O)O)C3)cc1CC2 | – | – | – | Activity (Cardiac muscle cell [15]): Toxic; Activity (Cardiac muscle cell [16]): Toxic
9 | – | 140 nM | 66 nM | 50 nM | < 10 nM | 110 nM | 35 h | 160 nM | CCCCCCc1nc2c(s1)-c1ccc([C@H]3CC[C@](N)(CO)C3)cc1CC2 | 59% | 82% | 74% | –
10 | – | 260 nM | 78 nM | 160 nM | 41 nM | 81 nM | 41 h | 250 nM | CCCCCCOc1nc2ccc3cc([C@H]4CC[C@](N)(CO)C4)ccc3c2s1 | 73% | 83% | 86% | –
11 | – | 63 nM | 110 nM | 150 nM | 43 nM | 66 nM | > 50 h | 300 nM | CCCCCCCc1nc2c(s1)-c1ccc([C@H]3CC[C@](N)(CO)C3)cc1CC2 | 40% | 77% | 80% | –
12 | 49% | – | – | – | – | – | – | – | CCCCNc1nc2c(s1)-c1ccc([C@H]3CC[C@](N)(COP(=O)(O)O)C3)cc1CC2 | – | – | – | EC50 [1]: 130 nM
13 | – | 39 nM | 68 nM | < 5 nM | < 5 nM | 97 nM | 4 h | < 5 nM | COc1cccc(-c2nc3c(s2)-c2ccc([C@H]4CC[C@](N)(CO)C4)cc2CC3)c1 | 31% | 63% | 30% | –
14 | – | 12 nM | 37 nM | – | – | 48 nM | 6 h | 19 nM | Cc1ccc(-c2nc3c(s2)-c2ccc([C@H]4CC[C@](N)(CO)C4)cc2CC3)cc1 | 9.3% | 2.1% | – | –
15 | – | 91 nM | 55 nM | 16 nM | 25 nM | 100 nM | 20 h | 56 nM | CCCCCc1nc2c(s1)-c1ccc([C@H]3CC[C@](N)(CO)C3)cc1CC2 | 33% | 83% | 56% | Activity (Mus musculus [17]): Toxic; ED50 (Rattus norvegicus [13]): 0.5 mg/kg; Activity (Mus musculus [18]): Non-Toxic; Activity (Mus musculus [19]): Non-Toxic
16 | – | 10 nM | 8 nM | < 5 nM | < 5 nM | 15 nM | 6 h | 8.1 nM | CCCCSc1nc2ccc3cc([C@H]4CC[C@](N)(CO)C4)ccc3c2s1 | 69% | 75% | 59% | –
17 | – | 34 nM | 7 nM | 4 nM | < 5 nM | 35 nM | 5 h | 20 nM | CCCCOc1nc2c(s1)-c1ccc([C@H]3CC[C@](N)(CO)C3)cc1CC2 | 74% | 68% | 26% | Activity (Mus musculus [20]): Toxic; ED50 (Rattus norvegicus [13]): 1 mg/kg
18 | 110% | – | – | – | – | – | – | – | CCCCOCCOc1nc2c(s1)-c1ccc([C@H]3CC[C@](N)(COP(=O)(O)O)C3)cc1CC2 | – | – | – | EC50 [21]: 190 nM; EC50 [1]: 1 nM
19 | 100% | – | – | – | – | – | – | – | CCCCCCOc1nc2c(s1)-c1ccc([C@H]3CC[C@](N)(COP(=O)(O)O)C3)cc1CC2 | – | – | – | –
20 | 79% | – | – | – | – | – | – | – | CCCCCc1nc2c(s1)-c1ccc([C@H]3CC[C@](N)(COP(=O)(O)O)C3)cc1CC2 | – | – | – | EC50 [21]: > 3000 nM; Activity (Cardiac muscle cell [15]): Toxic; Activity (Cardiac muscle cell [16]): Toxic; EC50 [1]: 21 nM
21 | – | 97 nM | 9.4 nM | < 5 nM | < 5 nM | 77 nM | < 4 h | 8.2 nM | CCCCc1nc2c(s1)-c1ccc([C@H]3CC[C@](N)(CO)C3)cc1CC2 | 66% | 48% | 12% | –
22 | – | 570 nM | – | – | – | 33 nM | – | 190 nM | CCCCNc1nc2c(s1)-c1ccc([C@H]3CC[C@](N)(CO)C3)cc1CC2 | 37% | 0% | – | –
23 | – | 79 nM | < 19 nM | – | – | 110 nM | < 2 h | < 10 nM | CCCc1nc2c(s1)-c1ccc([C@H]3CC[C@](N)(CO)C3)cc1CC2 | 41% | 0% | – | –
24 | – | 5.1 nM | 21 nM | < 5 nM | 12 nM | 28 nM | 14 h | < 5 nM | CCCCOc1nc2ccc3cc([C@H]4CC[C@](N)(CO)C4)ccc3c2s1 | 65% | 77% | 59% | –
25 | – | 62 nM | 31 nM | < 5 nM | 17 nM | 72 nM | 25 h | < 5 nM | CCCCCCOc1nc2c(s1)-c1ccc([C@H]3CC[C@](N)(CO)C3)cc1CC2 | 66% | 82% | 82% | –
26 | 58% | – | – | – | – | – | – | – | CCCCOc1nc2c(s1)-c1ccc([C@H]3CC[C@](N)(COP(=O)(O)O)C3)cc1CC2 | – | – | – | Activity (Cardiac muscle cell [15]): 36%; Activity (Cardiac muscle cell [16]): 16%
